This note sets out measurements from paper PMC6605687 (The Journal of General Physiology, 2019).

Broadly, the EC50 is the concentration at which the effect is half-maximal. The low end stands for greater potency, the high end for weaker potency.

What all share (format): cell-based
One assay has as its target T1, rP2X2 Val70Vah (Rattus norvegicus, UniProt P49653).
T1 sequence (P49653 1-472): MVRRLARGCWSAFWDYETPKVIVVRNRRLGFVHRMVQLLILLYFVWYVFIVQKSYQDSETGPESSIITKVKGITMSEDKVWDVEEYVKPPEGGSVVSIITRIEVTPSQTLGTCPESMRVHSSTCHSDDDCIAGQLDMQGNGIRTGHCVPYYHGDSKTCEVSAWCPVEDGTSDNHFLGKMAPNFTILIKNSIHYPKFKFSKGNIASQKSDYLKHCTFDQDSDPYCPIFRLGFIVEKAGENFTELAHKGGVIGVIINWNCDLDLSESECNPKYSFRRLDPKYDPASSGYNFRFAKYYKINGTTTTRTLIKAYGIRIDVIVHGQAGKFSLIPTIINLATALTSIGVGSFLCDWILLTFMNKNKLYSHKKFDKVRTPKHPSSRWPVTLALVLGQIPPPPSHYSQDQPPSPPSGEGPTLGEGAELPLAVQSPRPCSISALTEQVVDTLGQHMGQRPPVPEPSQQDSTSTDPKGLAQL
Kind of assay: Two-electrode voltage clamp, oocytes expressing rP2X2 Val70Vah.

Another assay deals with T2, rP2X2 Lys188Arg (Rattus norvegicus, UniProt P49653, K188R).
T2 sequence (P49653 1-472 K188R): T1 sequence (P49653 1-472) with K188R
Kind of assay: Two-electrode voltage clamp, oocytes expressing rP2X2 Lys188Arg. The method in brief:
(§1)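 Mutations were made by site-directed mutagenesis. Xenopus oocytes were injected with rP2X2 mRNA and incubated in L-15 at 18°C. Two-electrode voltage clamp was done 1–2 days later at −40 mV under ND96 perfusion (pH 7.4). ATP concentration-response currents were normalised and fitted to a one-component Hill equation for EC50 and Hill coefficient. Results are mean ± SEM, tested by one-way ANOVA with Dunnett's test against WT.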

The next assay deals with T3, rP2X2 Lys188Gln (Rattus norvegicus, UniProt P49653, K188Q).
T3 sequence (P49653 1-472 K188Q): T1 sequence (P49653 1-472) with K188Q
The assay can be described thus: Two-electrode voltage clamp, oocytes expressing rP2X2 Lys188Gln. The method in brief: as §1
(In two-electrode clamp one electrode senses voltage and the other passes current.)

The target of a further assay is T4, rP2X2 Lys308Gln (Rattus norvegicus, UniProt P49653, K308Q).
T4 sequence (P49653 1-472 K308Q): T1 sequence (P49653 1-472) with K308Q
The assay can be described thus: Two-electrode voltage clamp, oocytes expressing rP2X2 Lys308Gln. The method in brief: as §1

The next assay addresses T5, rP2X2 Ile185Val (Rattus norvegicus, UniProt P49653, I185V).
T5 sequence (P49653 1-472 I185V): T1 sequence (P49653 1-472) with I185V
Kind of assay: Two-electrode voltage clamp, oocytes expressing rP2X2 Ile185Val. The method in brief:
as §1

Residue numbers refer to the chain shown, from its start.

In the case of `Nc1ncnc2c1ncn2[C@@H]1O[C@H](COP(=O)(O)OP(=O)(O)OP(=O)(O)O)[C@@H](O)[C@H]1O` [ATP, Adenosine 5′-triphosphate], at rP2X2 Val70Vah (Val70Vah compared with WT), the “Fold increase in EC50, Val70Vah versus WT” value is on record as “fourfold”. In addition, the EC50 on rP2X2 Val70Vah (Val70Vah, mean ± SEM) is 120 ± 2 µM; at rP2X2 Lys188Arg it was 57 ± 8 µM; at rP2X2 Lys188Gln, 8700 µM; on rP2X2 Lys308Gln it was 5800 µM; at rP2X2 Ile185Val it was 23 ± 3 µM.
